Screening data from PubChem.
HSF1 activator – increases HSF-1 driven luciferase reporter signal. NIH3T3-HGL HSF-1 luciferase reporter, MG132, 8 h; 100% = twice DMSO control signal. AID 504408. activation, % at 9 µM. 300,000 tested, 1.7% active;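 active = mean replicate activation of at least 50% with a set share of replicates each reaching 50%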
T cruzi inh – T. cruzi replication inhibition; T. cruzi beta-gal in NIH3T3, luminescence, 90 h; inhibition, % (no concentration beside the values); 300,000 tested, 1.4% active; AID 1885;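 active = mean inhibition across valid replicates above about 55%, limit read from the data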;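 also: signal also drops with host cell toxicity which is not excluded here; higher percent means less beta-gal luminescence so fewer parasites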
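System: NIH/3T3 fibroblasts plus reporter T. cruzi. Medium: DMEM plus 2% FBS. Probe or stimulus: 5000 reporter trypomastigotes per well. Compound: single 50 nL compound addition per well in DMSO. Incubation: co-culture of at least 90 h after 3 h attachment. Detection: GalScreen β-gal luminescence, detergent lysis, 60 min. Evaluation: parasite load inhibition, %.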
Hsp70 activator – transcriptional activators of Hsp70. AID 1203. activation, % at 10 µM. 200,000 tested, 0.04% active. HeLa Hsp70 promoter luciferase reporter, luminescence; scaled: vehicle 0, proteasome-inhibitor control 100%;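 active = activation above the mean across all tested compounds plus 3 SD, cutoff set per campaign, cut at about 5.5% in these data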
HSF1 inhib – HSF1 inhibition; NIH3T3-HGL HSE-luciferase, MG132-induced, luminescence 8 h; active compounds read low; activity change, negative = inhibition, % at 7.5 µM (by protocol); AID 2098; 300,000 tested, 0.77% active;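 active = more than half of replicate wells show activity change below -50%, luminescence cut by over half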;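 also: luciferase reports HSF-1 transcriptional activity via heat shock element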
L major viab – reduces viability of Leishmania major promastigotes; resazurin fluorescence viability; inhibition, % at 10 µM; 200,000 tested, 9% active; AID 1063; in the data active = inhibition above about 50%;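 also: promastigotes grown with compound for 44 hours at 28 °C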
A number is an active result. This is one part of a sample in which hits are shown more often than they occur.

How did O=c1cc(CSc2ccc(Cl)cc2)nc(N2CCCCC2)[nH]1 do in these assays?
HSF1 activator: 64.6; T cruzi inh: inactive; Hsp70 activator: inactive; HSF1 inhib: inactive; L major viab: inactive

How did CC1CCN(C(=O)c2ccc3c(c2)OCO3)CC1 do in these assays?
HSF1 activator: inactive; T cruzi inh: inactive; HSF1 inhib: inactive

What do the screens show for `COc1ccccc1N1CCN(C(=O)CCN2C(=O)c3cccc4cccc(c34)C2=O)CC1`?
HSF1 activator: inactive; T cruzi inh: inactive; Hsp70 activator: inactive; HSF1 inhib: inactive; L major viab: inactive

Results for O=C(NCCCn1ccnc1)/C(=C/c1ccco1)NC(=O)c1ccccc1 ?
HSF1 activator: 62; T cruzi inh: inactive; Hsp70 activator: inactive; HSF1 inhib: inactive; L major viab: inactive

What do the screens show for `Cc1ncc(CN2CCC(n3nccc3NC(=O)c3ccccc3)CC2)s1`?
HSF1 activator: inactive; T cruzi inh: inactive; HSF1 inhib: inactive

Results for O=C(Cc1ccc([N+](=O)[O-])cc1)Nc1cccc(C(F)(F)F)c1 ?
HSF1 activator: inactive; T cruzi inh: inactive; Hsp70 activator: inactive; HSF1 inhib: inactive; L major viab: inactive

How did COc1ccc(Cc2noc(CN(C)CCN3CCc4ccccc4C3)n2)cc1OC do in these assays?
HSF1 activator: inactive; T cruzi inh: inactive; Hsp70 activator: inactive; HSF1 inhib: inactive; L major viab: inactive

Results for COc1cc(NC(=O)c2ccc([N+](=O)[O-])o2)ccc1NC(=O)c1cccs1 ?
HSF1 activator: 127; T cruzi inh: 86; Hsp70 activator: inactive; HSF1 inhib: inactive; L major viab: 100

What do the screens show for `Cc1ccc(CCN2CC(C(=O)NC3CCCCC3)CC2=O)cc1` (stereo not given)?
HSF1 activator: inactive; T cruzi inh: inactive; HSF1 inhib: inactive

How did O=C(O)CC1=C(Nc2ccccc2)C(=O)N(c2ccccc2)C1c1ccc(F)cc1 (stereo not given) do in these assays?
HSF1 activator: inactive; T cruzi inh: inactive; Hsp70 activator: inactive; HSF1 inhib: inactive; L major viab: inactive

What do the screens show for `COC(=O)c1ccc(NC(=O)CCN2CCN(Cc3ccccc3)CC2)cc1`?
HSF1 activator: inactive; T cruzi inh: 65; Hsp70 activator: inactive; HSF1 inhib: inactive; L major viab: 75

Results for O=c1c2c(nc3c(-c4ccccc4)c[nH]n13)CCCC2 ?
HSF1 activator: inactive; T cruzi inh: inactive; Hsp70 activator: inactive; HSF1 inhib: inactive; L major viab: 74

How did C=CCNc1cc(C(F)(F)F)nc(-c2ccccn2)n1 do in these assays?
HSF1 activator: inactive; T cruzi inh: inactive; Hsp70 activator: inactive; HSF1 inhib: inactive; L major viab: inactive

Results for CCCN(CCC)C(=O)CSc1nc2ccsc2c(=O)n1NC(=O)c1ccccc1 ?
HSF1 activator: inactive; T cruzi inh: inactive; Hsp70 activator: inactive; HSF1 inhib: -57; L major viab: inactive

Results for CC(C)NCC(O)COC1C2CC3CC(C2)CC1C3 (stereo not given) ?
HSF1 activator: inactive; T cruzi inh: 61.5; Hsp70 activator: inactive; HSF1 inhib: inactive; L major viab: inactive

What do the screens show for `c1coc(CNc2c3c(nc4ccccc24)CCC3)c1`?
HSF1 activator: inactive; T cruzi inh: 69; Hsp70 activator: inactive; HSF1 inhib: inactive; L major viab: 88

How did Brc1ccc(-c2nnc(-c3ccccc3)c(N3CCSCC3)n2)cc1 do in these assays?
HSF1 activator: 125.9; T cruzi inh: inactive; Hsp70 activator: inactive; HSF1 inhib: inactive; L major viab: inactive

What do the screens show for `CCOc1ccc(C(=O)c2cc([N+](=O)[O-])ccc2Cl)cc1`?
HSF1 activator: inactive; T cruzi inh: inactive; Hsp70 activator: inactive; HSF1 inhib: inactive; L major viab: inactive

What do the screens show for `Cc1ccccc1OCC(=O)OC(C(=O)c1ccccc1)c1ccccc1` (stereo not given)?
HSF1 activator: inactive; T cruzi inh: inactive; Hsp70 activator: inactive; HSF1 inhib: inactive; L major viab: inactive

What do the screens show for `c1ccc(-c2csc(Nc3cccnc3)n2)nc1`?
HSF1 activator: inactive; T cruzi inh: inactive; Hsp70 activator: inactive; HSF1 inhib: inactive; L major viab: 58

What do the screens show for `Cc1cc(NCCN2CCOCC2)n2ncc(-c3ccccc3)c2n1`?
HSF1 activator: inactive; T cruzi inh: inactive; Hsp70 activator: inactive; HSF1 inhib: inactive; L major viab: inactive

What do the screens show for `CCOc1ccc2nc(NC3=NC(C)(C)C=C(C)N3)nc(C)c2c1`?
HSF1 activator: inactive; T cruzi inh: inactive; Hsp70 activator: inactive; HSF1 inhib: inactive; L major viab: 98

How did CN1CCN(c2ccc(Cl)cc2NC(=O)/C=C/c2ccc(F)cc2)CC1 do in these assays?
HSF1 activator: inactive; T cruzi inh: inactive; Hsp70 activator: inactive; HSF1 inhib: inactive; L major viab: 94.1

How did Cc1ccc(C(=O)Nc2cccc(N(C)S(C)(=O)=O)c2)cc1S(=O)(=O)Nc1ccccc1 do in these assays?
T cruzi inh: inactive; Hsp70 activator: inactive; L major viab: 75

How did CC(=O)NC(c1ccc(C(C)C)cc1)c1ccc2cccnc2c1O (stereo not given) do in these assays?
HSF1 activator: inactive; T cruzi inh: 56; HSF1 inhib: -52

What do the screens show for `CCc1cccc2c(C(=O)CSc3nncn3C)c[nH]c12`?
HSF1 activator: inactive; T cruzi inh: inactive; Hsp70 activator: inactive; HSF1 inhib: inactive; L major viab: inactive

Results for C=CCc1cc(Cl)ccc1OCCNCCOC ?
HSF1 activator: inactive; T cruzi inh: inactive; Hsp70 activator: inactive; HSF1 inhib: inactive; L major viab: 95

What do the screens show for `CCC(CO)NCc1ccc(OC2CCCC2)cc1` (stereo not given)?
HSF1 activator: inactive; T cruzi inh: inactive; Hsp70 activator: inactive; HSF1 inhib: inactive; L major viab: 86

Results for CN(C(=O)c1ccc(S(=O)(=O)c2cccc(Cl)c2)c([N+](=O)[O-])c1)C1CCCCC1 ?
HSF1 activator: inactive; T cruzi inh: inactive; Hsp70 activator: inactive; HSF1 inhib: inactive; L major viab: 100

Results for COc1cnc(-c2ccccn2)nc1Sc1ccc(C)cc1 ?
HSF1 activator: inactive; T cruzi inh: inactive; Hsp70 activator: inactive; HSF1 inhib: inactive; L major viab: 100

Results for CC1CCN(CCc2nc3cc(NC(=O)Nc4ccccc4)ccc3n2C)CC1 ?
HSF1 activator: 177; T cruzi inh: inactive; Hsp70 activator: inactive; HSF1 inhib: inactive; L major viab: inactive

What do the screens show for `COC(=O)C(C)N(C(=O)c1ccc(C(=O)c2ccccc2)cc1)c1c(C)cccc1C` (stereo not given)?
HSF1 activator: 65.2; T cruzi inh: inactive; Hsp70 activator: inactive; HSF1 inhib: inactive; L major viab: 99.4

How did Fc1ccccc1N1CCN(CC2CC3C=CC2C3)CC1 (stereo not given) do in these assays?
HSF1 activator: inactive; T cruzi inh: inactive; Hsp70 activator: inactive; HSF1 inhib: inactive; L major viab: 89.5

What do the screens show for `COc1cccc(C2C(C(=O)Nc3cccnc3)=C(C)Nc3nnnn32)c1OC` (stereo not given)?
HSF1 activator: inactive; T cruzi inh: inactive; Hsp70 activator: inactive; HSF1 inhib: inactive; L major viab: inactive

What do the screens show for `Nn1c(-c2ccccc2)cc(-c2ccccc2)cc1=O`?
HSF1 activator: inactive; T cruzi inh: inactive; HSF1 inhib: inactive
